Test results reported in ChEMBL document CHEMBL3421596, “A facile synthesis and microtubule-destabilizing properties of 4-(1H-benzo[d]imidazol-2-yl)-furazan-3-amines” (Eur J Med Chem, 2015).
The source made the active and inactive calls. No cut-off for these calls is given here.

Key:
[1] = tested on: Paracentrotus lividus; assay: Antiproliferative activity in sea urchin embryo assessed as antimitotic activity by measuring cleavage alteration exposed for 8 to 20 mins after fertilization and 45 to 55 mins before first mitotic cycle completion measured 2.5 to […] after fertilization; type: functional
[2] = tested on: Paracentrotus lividus; assay: Antiproliferative activity in sea urchin embryo assessed as antimitotic activity by measuring cleavage arrest exposed for 8 to 20 mins after fertilization and 45 to 55 mins before first mitotic cycle completion measured 2.5 to […] after fertilization; type: functional
[3] = tested on: Paracentrotus lividus; assay: Antiproliferative activity in sea urchin embryo assessed as destabilization of microtubule by measuring embryo spinning after 15 mins to 20 hrs; type: functional
[4] = Cytotoxicity against human NCI60 cells assessed as cell growth at 10 uM; type: functional; conditions: read-out: Activity
Summary of the method: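 NCI60 panel screened by the NCI Developmental Therapeutics Program at a single 10 µM concentration; mean cell growth percent reported.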

[5] = target: Tubulin (Bos taurus, UniProt Q6B856+Q862L2+Q862F3); assay: Inhibition of bovine tubulin polymerization by turbidity assay; type: protein assay
[6] = Cytotoxicity against human NCI60 cells; type: functional
[7] = tested on: Paracentrotus lividus; assay: Antiproliferative activity in sea urchin embryo assessed as destabilization of microtubule by tuberculate eggs after 15 mins to 20 hrs; type: functional, organism-based
[8] = tested on: SF-539; assay: Cytotoxicity against human SF539 cells; type: functional
[9] = tested on: MDA-MB-435; assay: Cytotoxicity against human MDA-MB-435 cells; type: functional
[10] = Cytotoxicity against human OVCAR3 cells; type: functional
[11] = Cytotoxicity against human OVCAR8 cells; type: functional
[12] = Cytotoxicity against human NCI-ADR-RES cells; type: functional
[13] = tested on: RXF 393; assay: Cytotoxicity against human RXF393 cells; type: functional

Structure (SMILES) | EC [1] [µM] | EC [2] [µM] | EC [3] [µM] | growth at 10 µM [4] [%] | further results
COc1ccc(NC(=O)Cn2c(-c3nonc3N)nc3ccccc32)cc1Cl | >4 | >4 | >4 | 100 | 
CC(=O)Nc1nonc1-c1nc2ccccc2n1Cc1ccc(C(C)(C)C)cc1 |  |  |  | 73.5 | 
Nc1nonc1-c1nc2ccccc2n1CC(=O)Nc1ccc2c(c1)COC2=O | 2 | 4 | >4 | 80.8 | 
Nc1nonc1-c1nc2ccccc2[nH]1 | 2 | >4 | >4 | 103 | 
Cn1c(-c2nonc2NC(=O)c2ccc(F)cc2)nc2ccccc21 |  |  |  | 99.5 | 
Nc1nonc1-c1nc2ccccc2n1Cc1cccc(C(F)(F)F)c1 |  |  |  |  | IC50 [5]: 13.27 µM
Cc1ccc(Cn2c(-c3nonc3N)nc3ccccc32)cc1 |  |  |  | 70.4 | 
CC(C)(C)c1ccc(Cn2c(-c3nonc3N)nc3ccccc32)cc1 | >4 | >4 | >4 | 67.4 | 
Nc1nonc1-c1nc2ccccc2n1CC(=O)Nc1ccc(F)c(Cl)c1 | 2 | >4 | >4 | 70.5 | 
CC(=O)Nc1nonc1-c1nc2ccccc2n1Cc1cccc(C(F)(F)F)c1 | >4 | >4 | >4 | 82.2 | 
O=C(Nc1nonc1-c1nc2ccccc2n1Cc1ccncc1)c1ccncc1 | >4 | >4 | >4 | 97.1 | 
Nc1nonc1-c1nc2cc(Cl)ccc2[nH]1 | 2 | >4 | >5 | 97.1 | 
c1ccc2[nH]c(-c3nonc3-n3cccc3)nc2c1 | >4 | >4 | >4 | 104 | 
Nc1nonc1-c1nc2ccccc2n1Cc1cc2c(cc1Cl)OCO2 | >4 | >4 | >4 | 88.3 | 
Nc1nonc1-c1nc2ccccc2n1Cc1cc2c(cc1Br)OCO2 | >4 | >4 | >4 | 86.1 | 
Nc1nonc1-c1nc2ccccc2n1Cc1ccncc1 |  |  |  | 97 | 
COc1cccc(Cn2c(-c3nonc3NC(C)=O)nc3ccccc32)c1 | 1 | >4 | >4 |  | GI50 [6]: 3980 nM
C=CCn1c(-c2nonc2NC(C)=O)nc2ccccc21 | >4 | >4 | >4 | 96.5 | 
Nc1nonc1-c1nc2ccccc2n1CC(=O)Nc1ccc(OC(F)(F)F)cc1 | 4 | >4 | >4 | 105 | 

Structure (SMILES) | EC [1] [µM] | EC [2] [µM] | EC [3] [µM] | growth at 10 µM [4] [%] | further results
Cc1cccc(C)c1NC(=O)Cn1c(-c2nonc2N)nc2ccccc21 | >4 | >4 | >4 | 90.2 | 
Nc1nonc1-c1nc2cc(F)ccc2[nH]1 | 2 | >4 | >5 | 97.8 | 
COc1cc2c(c(OC)c1OC)-c1ccc(OC)c(=O)cc1[C@@H](NC(C)=O)CC2 [COLCHICINE] | 50 | 100 | 50 |  | Activity [7]: Active; GI50 [6]: 132 nM
Cc1cc(C)cc(NC(=O)Cn2c(-c3nonc3N)nc3ccccc32)c1 | >4 | >4 | >4 | 109 | 
CCOc1ccc(Cn2c(-c3nonc3N)nc3ccccc32)cc1OCC | >4 | >4 | >4 | 81 | 
COc1ccc2[nH]c(-c3nonc3N)nc2c1 | 0.5 | >4 | >5 | 101 | 
Nc1nonc1-c1nc2ccccc2n1Cc1ccc(F)cc1 | 2 | >4 | >4 |  | GI50 [6]: 8910 nM
COc1ccc(Cn2c(-c3nonc3N)nc3cc(C(F)(F)F)ccc32)cc1 | >4 | >4 | >4 | 81.1 | 
N#CCn1c(-c2nonc2N)nc2ccccc21 | >4 | >4 | >4 | 102 | 
CC[C@]1(O)C[C@@H]2CN(CCc3c([nH]c4ccccc34)[C@@](C(=O)OC)(c3cc4c(cc3OC)N(C)[C@H]3[C@@](O)(C(=O)OC)[C@H](OC(C)=O)[C@]5(CC)C=CCN6CC[C@]43[C@@H]65)C2)C1 [VINBLASTINE] | 0.1 | 0.2 | 2 |  | TGI [8]: 2.5 nM; GI50 ([8]; read-out: GI50): 0.6 nM; TGI [9]: 0.25 nM; GI50 ([9]; read-out: GI50): 0.25 nM; CC50 ([9]; read-out: LC50 (the source's name)): 1 nM; TGI ([10]; OVCAR-3): 1.6 nM; GI50 ([10]; OVCAR-3, read-out: GI50): 0.3 nM; CC50 ([10]; OVCAR-3, read-out: LC50 (the source's name)): 500 nM; TGI ([11]; OVCAR-8): 320 nM; GI50 ([11]; OVCAR-8, read-out: GI50): 1.6 nM; CC50 ([11]; OVCAR-8, read-out: LC50 (the source's name)): 2000 nM; TGI [12]: 790 nM; GI50 ([12]; read-out: GI50): 100 nM; TGI [13]: 50 nM; GI50 ([13]; read-out: GI50): 1 nM; Activity [7]: Active; GI50 [6]: 1.37 nM
Nc1nonc1-c1nc2c(Cl)cccc2[nH]1 | 1 | >4 | >4 | 99.8 | 
COc1ccc2[nH]c(-c3nonc3-n3cccc3)nc2c1 | 2 | >4 | >4 | 104 | 
CN(C)c1nc(N)nc(Cn2c(-c3nonc3N)nc3ccccc32)n1 | 2 | >4 | >4 | 80.8 | 
Nc1nc(Cn2c(-c3nonc3N)nc3ccccc32)nc(N2CCCCC2)n1 | 4 | >4 | >4 | 87.7 | 
N#Cc1ccc2[nH]c(-c3nonc3N)nc2c1 | >4 | >4 | >4 | 107 | 
N#Cc1ccc(Cn2c(-c3nonc3N)nc3ccccc32)cc1 | 4 | >4 | >4 | 79.8 | 
Nc1nonc1-c1nc2ccccc2n1Cc1ccc(Cl)cc1 | >4 | >4 | >4 | 85 | 
CC(=O)Nc1nonc1-c1nc2ccccc2n1Cc1ccccn1 | >4 | >4 | >4 | 104 | 
CC(=O)Nc1nonc1-c1nc2ccccc2n1Cc1ccncc1 | >4 | >4 | >5 | 101 | 

Structure (SMILES) | EC [1] [µM] | EC [2] [µM] | EC [3] [µM] | growth at 10 µM [4] [%] | further results
Nc1nc(N)nc(Cn2c(-c3nonc3N)nc3ccccc32)n1 | >4 | >4 | >4 | 102 | 
Nc1nonc1-c1nc2ccccc2n1Cc1ccccn1 | 2 | >4 | >4 | 89.3 | 
COc1ccc(Cn2c(-c3nonc3NC(C)=O)nc3ccccc32)cc1 | >4 | >4 | >4 | 85 | 
CCC(=O)Nc1nonc1-c1nc2ccccc2n1Cc1ccc(F)cc1Cl | >4 | >4 | >4 | 64.5 | 
C#CCn1c(-c2nonc2N)nc2ccccc21 | >4 | >4 | >4 | 99.6 | 
N#CCCNc1nonc1-c1nc2ccccc2n1CC(=O)c1ccc(N)cc1 [AVANBULIN] |  |  |  |  | GI50 [6]: 6.5 nM
CC(=O)Nc1nonc1-c1nc2ccccc2n1Cc1ccc(Cl)cc1Cl |  |  |  | 76.7 | 
Nc1nonc1-c1nc2ccccc2n1CC(=O)Nc1ccccc1Cl |  |  |  |  | IC50 [5]: 7.36 µM
Nc1nonc1-c1nc2ccccc2n1CC(=O)NCc1ccc(F)cc1 | 4 | >4 | >4 | 102 | 
Nc1nonc1-c1nc2ccccc2n1Cc1cccc2ccccc12 |  |  |  |  | IC50 [5]: 7.03 µM
CC(=O)Nc1nonc1-c1nc2ccccc2n1Cc1ccc(C#N)cc1 | >4 | >4 | >4 | 94.1 | 
Cc1ccc(NC(=O)Cn2c(-c3nonc3NC(=O)c3ccc(F)cc3)nc3ccccc32)cc1F |  |  |  | 71.8 | 
Nc1nonc1-c1nc2ccccc2n1Cc1nnn[nH]1 | >4 | >4 | >4 | 103 | 
Nc1nonc1-c1nc2ccccc2n1Cc1cccc(Br)c1 |  |  |  |  | IC50 [5]: 2.04 µM
Nc1nonc1-c1nc2ccccc2n1CCO |  |  |  | 102 | 
Nc1nonc1-c1nc2ccccc2n1Cc1c(F)cccc1Cl | >4 | >4 | >4 | 91.9 | 
Nc1nonc1-c1nc2ccccc2n1Cc1cccc(F)c1 | 0.5 | >4 | >4 |  | IC50 [5]: 7.9 µM
Nc1nonc1-c1nc2cc3ccccc3cc2[nH]1 | 0.5 | 4 | >4 |  | 
